From ChEMBL document CHEMBL1122499, “Structural requirements of olefinic 5-substituted deoxyuridines for antiherpes activity” (1983)
Converted amounts (≈) assume the structure as drawn.

System: Human alphaherpesvirus 1
Test: Antiviral activity against herpes simplex virus type 1 (HSV-1) determined in baby hamster kidney cells
Type: functional
Conditions: not given
Method in brief: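 Microplaque reduction with HSV-1 strain S3. Serial 0.5 log virus dilutions were inoculated onto baby hamster kidney cell monolayers in microtiter plates for infectivity end-point titration. Compound was present in the overlay (Dulbecco-modified Eagle MEM, 10% donor calf serum, 0.5% carboxymethylcellulose). MIC was the lowest concentration that cut the virus infectivity end point by at least 1 log versus the untreated control.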

Row | SMILES | MIC [µg/mL]
1 | O=c1[nH]c(=O)n([C@H]2C[C@H](O)[C@@H](CO)O2)cc1/C=C/Br (stereo in doubt; 2) [BRIVUDINE] | 0.005 (≈ 0.015 µM)
2 | O=c1[nH]c(=O)n([C@H]2C[C@H](O)[C@@H](CO)O2)cc1/C=C/Br (stereo in doubt; 4) [BRIVUDINE] | 0.1 (≈ 0.3 µM)

Same assay, conditions: Human alphaherpesvirus 1; read-out: MIC

Row | SMILES | MIC [µg/mL]
3 | C/C=C\c1cn([C@H]2C[C@H](O)[C@@H](CO)O2)c(=O)nc1N | > 100
4 | CS/C=C/c1cn([C@H]2C[C@H](O)[C@@H](CO)O2)c(=O)[nH]c1=O | 0.5 (≈ 1.66 µM)
5 | C/C(=C\Br)c1cn([C@H]2C[C@H](O)[C@@H](CO)O2)c(=O)[nH]c1=O | 0.1 (≈ 0.288 µM)
6 | CC(C)(C)/C=C/c1cn([C@H]2C[C@H](O)[C@@H](CO)O2)c(=O)[nH]c1=O | > 10
7 | C/C(=C\Cl)c1cn([C@H]2C[C@H](O)[C@@H](CO)O2)c(=O)[nH]c1=O | > 100
8 | CC#Cc1cn([C@H]2C[C@H](O)[C@@H](CO)O2)c(=O)[nH]c1=O | 1 (≈ 3.76 µM)
9 | C/C=C/c1cn([C@H]2C[C@H](O)[C@@H](CO)O2)c(=O)[nH]c1=S | 100 (≈ 352 µM)
10 | C/C=C/c1cn([C@H]2C[C@H](O)[C@@H](CO)O2)c(=O)nc1N | 50 (≈ 187 µM)
11 | N#C/C=C/c1cn([C@H]2C[C@H](O)[C@@H](CO)O2)c(=O)[nH]c1=O | > 25
12 | O=c1[nH]c(=O)n([C@H]2C[C@H](O)[C@@H](CO)O2)cc1C=C(Br)Br | 0.1 (≈ 0.243 µM)
13 | CCC#Cc1cn([C@H]2C[C@H](O)[C@@H](CO)O2)c(=O)[nH]c1=O | 10 (≈ 35.7 µM)

Results, then the molecule that gave them:

Row | MIC [µg/mL] | SMILES
14 | 1 | C/C(Br)=C/c1cn([C@H]2C[C@H](O)[C@@H](CO)O2)c(=O)[nH]c1=O.C/C(Br)=C\c1cn([C@H]2C[C@H](O)[C@@H](CO)O2)c(=O)[nH]c1=O
15 | > 100 | COC(=O)/C=C/C=C/c1cn([C@H]2C[C@H](O)[C@@H](CO)O2)c(=O)[nH]c1=O
16 | 50 (≈ 177 µM) | C/C=C(\C)c1cn([C@H]2C[C@H](O)[C@@H](CO)O2)c(=O)[nH]c1=O
17 | 100 (≈ 373 µM) | C/C=C\c1cn([C@H]2C[C@H](O)[C@@H](CO)O2)c(=O)[nH]c1=O
18 | > 100 | C/C=C(/C)c1cn([C@H]2C[C@H](O)[C@@H](CO)O2)c(=O)[nH]c1=O
19 | > 50 | CC(C)=Cc1cn([C@H]2C[C@H](O)[C@@H](CO)O2)c(=O)[nH]c1=O
20 | 10 | C/C=C/Cc1cn([C@H]2C[C@H](O)[C@@H](CO)O2)c(=O)[nH]c1=O.C/C=C\Cc1cn([C@H]2C[C@H](O)[C@@H](CO)O2)c(=O)[nH]c1=O
21 | 100 (≈ 373 µM) | C=CCc1cn([C@H]2C[C@H](O)[C@@H](CO)O2)c(=O)[nH]c1=O
22 | 50 (≈ 165 µM) | C=C(Cl)Cc1cn([C@H]2C[C@H](O)[C@@H](CO)O2)c(=O)[nH]c1=O
23 | > 100 | COC(=O)/C(C)=C/c1cn([C@H]2C[C@H](O)[C@@H](CO)O2)c(=O)[nH]c1=O
24 | > 100 | CCC/C=C/c1cn([C@H]2C[C@H](O)[C@@H](CO)O2)c(=O)[nH]c1=O
25 | 10 (≈ 35.2 µM) | CCCCc1cn([C@H]2C[C@H](O)[C@@H](CO)O2)c(=O)[nH]c1=O
26 | 0.5 (≈ 1.77 µM) | CC/C=C/c1cn([C@H]2C[C@H](O)[C@@H](CO)O2)c(=O)[nH]c1=O
27 | > 100 | CCCC/C=C/c1cn([C@H]2C[C@H](O)[C@@H](CO)O2)c(=O)[nH]c1=O
28 | > 100 | COC(=O)/C=C(\C)c1cn([C@H]2C[C@H](O)[C@@H](CO)O2)c(=O)[nH]c1=O
29 | 0.5 (≈ 1.86 µM) | C/C=C/c1cn([C@H]2C[C@H](O)[C@@H](CO)O2)c(=O)[nH]c1=O
30 | 10 (≈ 32 µM) | COC(=O)/C=C/c1cn([C@H]2C[C@H](O)[C@@H](CO)O2)c(=O)[nH]c1=O
